# From PubChem BioAssay
# The list is not random: actives were taken first. Their share in the collection is about 9.6%.
# b-catenin transl: beta-catenin nuclear translocation modulation; HeLa beta-catenin nuclear translocation, immunofluorescence imaging; AID 1665; nuclear translocation activity, % at 5 µM; actives 0.3% (n = 190,000);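 active = nuclear translocation activity above 50% at 5 µM, with a well cell count of 50 or more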;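 also: per-cell ratio of nuclear to cytoplasmic median beta-catenin stain intensity; plate controls were DMSO negative control for no effect and GSK-3 inhibitor IX positive control for full effect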
#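 Assay system: human HeLa cells, native beta-catenin; doses: 5 µM primary, 0.02–20 µM confirmation; incubation: compound treatment 24 h, 37°C, 5% CO2; technique: fluorescence imaging of beta-catenin antibody stain plus DAPI; measure: % activation, nuclear-to-cytoplasmic median beta-catenin signal ratio per cell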
# APP transl inh: APP translation inhibition | SH-SY5Y APP 5'UTR-luciferase reporter, luminescence | inhibition, % at 2 µM | actives 0.82% (n = 190,000) | AID 1285;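 active = inhibition above a set limit, derived from the sample mean plus 3 SD, cut at about 45% in these data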
# BaF3 parental: reduces parental Ba/F3 cell viability, JAK2V617F counter-screen. actives 1.1% (n = 220,000). CellTiter-Glo ATP luminescence. inhibition, % at 5.6 µM;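 active = inhibition above a per-campaign cutoff, the mean inhibition of all tested compounds plus 3 SD, cut at about 27% in these data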;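 also: 0% = DMSO wells and 100% = JAK Inhibitor I control wells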
# L major viab: inhibitors of Leishmania major promastigote growth; actives 9% (n = 200,000); Leishmania major promastigotes, resazurin fluorescence viability; AID 1063; inhibition, % at 10 µM; in the data active = inhibition above about 50%;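 also: promastigotes grown with compound for 44 hours at 28 °C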
# MT stabilize HCS: microtubule stabilization, imaging screen. HeLa tubulin immunostaining HCS, 24 h; share of cells brighter than vehicle mean+2SD. % tubulin-high responders, % at 10 µM. actives 0.83% (n = 200,000). AID 2205;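 active = plate Z-score above 3 for both tubulin-high and condensed-nucleus cell shares, with cell loss under 80%, at 10 µM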;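 also: anti alpha tubulin signal scored within the nucleus-defined area of each cell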
# Ba/F3 V617F tox: loss of viability in JAK2V617F-driven Ba/F3 cells; Ba/F3 EpoR-JAK2V617F viability, ATP luminescence; inhibition, % at 5.6 µM; actives 1.1% (n = 220,000); AID 1446;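 active = inhibition above the campaign mean plus 3 SD over all tested compounds, cut at about 24% in these data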;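 also: cytokine-independent growth of Ba/F3 cells driven by EpoR plus mutant JAK2; 0% = DMSO-treated cells and 100% = JAK inhibitor I control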
# * hit, by the source's call; nt = no result shown.
SMILES,b-catenin transl,APP transl inh,BaF3 parental,L major viab,MT stabilize HCS,Ba/F3 V617F tox
Cc1nc2cc(-c3ccccc3)nn2c(C)c1CCC(=O)N1CCN(c2ccccc2)CC1,nt,14,3,87*,6,-5
Cc1cc(N2CCN(C)CC2)nc2ccc(NC(=S)NCc3cccs3)cc12,0,-2,7,99*,2,3
CC(C)c1ccccc1-n1c(SCC(=O)N2CCN(c3ccccc3)CC2)nnc1-c1cccnc1,-1,-32,4,96*,6,-1
CCCCNC(=O)CSc1nc2cc3c(cc2c(=O)n1CCC(=O)NCCc1ccc(OC)c(OC)c1)OCO3,-1,-2,8,52*,2,3
Cc1ccc2nc(-c3ccc4c(c3)OCCO4)cn2c1,56*,nt,79*,nt,nt,81*
CCOc1ccc(C(=O)NCCN2CCCC2)cc1,0,-25,-1,-3,4,-3
CCOc1cccc2sc(NC(=O)CC)nc12,nt,22,2,26,1,-5
Cc1cc(C)c(C(N)=O)c(Nc2ccc3c(c2)OCCO3)n1,-1,-14,1,2,3,2
COc1ccc(Oc2c(O)c3ccccc3n(C)c2=O)cc1,nt,1,4,-9,4,3
CCC(C)c1ccc(O)c(NC(=O)c2cncc(Br)c2)c1 (stereo not drawn),0,-1,0,18,5,3
O=[N+]([O-])c1cc2c(cc1/C=N/n1c(-c3ccccc3)n[nH]c1=S)OCO2,-1,-7,3,53*,3,4
CCOc1ccccc1-n1c(=O)c2ccccc2c2ccccc2c1=O,0,-5,5,77*,3,2
CCOc1cc(C2NC(=O)NC(C)=C2C(=O)OCc2ccccc2)ccc1O (stereo not drawn),2,3,-1,2,4,-4
Cc1ccc(Cn2c(NS(=O)(=O)c3ccccc3)nc3ccccc32)cc1,nt,-12,6,11,2,-2
N=C(N)Cc1ccccc1Sc1ccccc1,0,12,3,98*,4,0
CC(C)(C)c1ccc(C(=O)Nc2ccc(NC(=O)C(=O)O)cc2)o1,2,9,7,-2,6,0
CCN(CC)CCNCC(O)(c1ccc(Cl)cc1)c1ccc(Cl)cc1,1,-4,5,72*,3,-1
Cc1cc(Cl)c(OCCOCCN2CCCC(C)C2)c(Br)c1 (stereo not drawn),2,-2,14,99*,1,5
O=C1C=C(O)C(n2cncn2)C(c2ccc3c(c2)OCO3)C1 (stereo not drawn),0,-9,5,-10,5,0
COC(C[C@@H](O)C[C@@H](O)COCc1ccccc1)OC,1,nt,nt,nt,nt,nt
O=C(CSCc1ccccc1)N/N=C/c1cc2c(cc1Br)OCO2,0,14,4,24,3,0
CC1CCCN(C(=O)N2c3ccccc3Sc3ccccc32)C1 (stereo not drawn),nt,-13,3,5,1,-7
O=S(=O)(NCC(c1cccnc1)N1CCN(c2ccc(F)cc2)CC1)c1ccc(F)cc1 (stereo not drawn),-3,7,0,91*,2,-1
O=C(NCC(c1cccnc1)N1CCN(c2ccc(F)cc2)CC1)c1ccc2c(c1)OCO2 (stereo not drawn),nt,-9,7,95*,2,1
CCCn1cc(CN2CCC(N3CCC(C(=O)N4CCOCC4)CC3)CC2)c(C)n1,1,nt,-2,nt,nt,-1
SMILES,b-catenin transl,APP transl inh,BaF3 parental,L major viab,MT stabilize HCS,Ba/F3 V617F tox
OC(CNC1CCCc2ccccc21)COc1c(Cl)cccc1Cl (stereo not drawn),nt,-6,1,93*,2,7
Cc1ccc(C(=O)CSc2nc3cc(S(=O)(=O)N4CCOCC4)ccc3o2)cc1,-2,-10,4,-5,4,-2
O=C(N/N=C\c1cccc(Cl)c1)c1ccc(Cn2cc(Br)c([N+](=O)[O-])n2)o1,-1,0,5,23,1,-4
Cn1c(N)c(S(=O)(=O)NCc2ccc(Cl)cc2)c(=O)n(C)c1=O,-6,8,4,0,4,0
CCc1ccc(C(=O)NN(C(=O)c2ccc(CC)cc2)C(C)(C)C)cc1,-6,12,8,98*,6,6
CC(/C=N/NC(=O)CSc1nc2ccccc2n1C)=C\c1ccco1,25,6,4,-1,17*,-1
